Tests used:
A549 cells [1] = assay: In vitro cytotoxicity, MTT assay; format: cell-based, human; conditions: 48 h
In short: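 A549 cells (DMEM, 10% FBS, penicillin/streptomycin, 37 °C, 5% CO2) seeded at 5 × 10³ per well and left overnight. Exposed 48 h to test compound at 6.25–200 μM. MTT (0.5 mg mL−1 in DMEM) added for 4 h; formazan dissolved in DMSO; A490 read. Viability taken as % of (ODtest − ODblank)/(ODcontrol − ODblank); means ± SD.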

[2] = DPPH radical scavenging assay
In short: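 Test compound dissolved in DMSO and diluted in ethanol; a series of concentrations mixed with 2 mL DPPH solution (3.94 mg per 100 mL anhydrous ethanol). Kept 30 min at room temperature in the dark, then A519 read. Scavenging calculated as % of (Acontrol − Asample)/Acontrol. Vitamin C served as reference.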

A549 cells [3] = assay: Cell viability after H2O2 induced oxidative stress; format: cell-based, human; conditions: A549, 24 h pretreatment at 3.125–100 μM, then 800 μM H2O2 for 4 h
In short: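 A549 cells in DMEM with 10% FBS and penicillin/streptomycin at 37 °C, 5% CO2, pretreated with test compound for 24 h, then given 800 μM H2O2 for 4 h. Untreated and H2O2-only groups run alongside. Viability by MTT (0.5 mg mL−1, 4 h, DMSO solubilisation, A490) as % of (ODtest − ODblank)/(ODcontrol − ODblank). n = 4; ANOVA with LSD post hoc test.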

| SMILES | viability of A549 cells (A549 cells [1]; concentration ≤200 μM) | free radical scavenging effect compared with vitamin C [2] | further results |
| --- | --- | --- | --- |
| CC(=O)Oc1ccc(/C=C\C(=O)Nc2ccc(S(=O)(=O)Nc3ncccn3)cc2)cc1OC(C)=O [ACASDZ, (Z)-4-(3-Oxo-3-(4-(N-pyrimidin-2ylsulfamoyl)phenylamino)prop-1-enyl)-1,2-phenylene diacetate] | not significantly decreased |  |  |
| COc1cnc(NS(=O)(=O)c2ccc(NC(=O)/C=C\c3ccc(OC(C)=O)c(OC(C)=O)c3)cc2)nc1 [ACASMD, (Z)-4-(3-(4-(N-(5-Methoxypyrimidin-2yl)sulfamoyl)phenylamino)-3-oxoprop-1-enyl)-1,2-phenylene diacetate] | not significantly decreased |  |  |
| CC(=O)Oc1ccc(/C=C\C(=O)Nc2ccc(S(N)(=O)=O)cc2)cc1OC(C)=O [ACASN, (Z)-4-(3-Oxo-3-(4-sulfamoylphenylamino)prop-1-enyl)-1,2-phenylene diacetate] | not significantly decreased |  |  |
| O=C(/C=C\c1ccc(O)c(O)c1)Nc1ccc(S(=O)(=O)Nc2ncccn2)cc1 [CASDZ, (Z)-3-(3,4-Dihydroxyphenyl)-N-(4-(N-pyrimidin-2-ylsulfamoyl)phenyl)acrylamide] | not significantly decreased | higher | growth of A549 cells (A549 cells [1]; concentration of 200 μM): significantly inhibits |
| COc1cnc(NS(=O)(=O)c2ccc(NC(=O)/C=C\c3ccc(O)c(O)c3)cc2)nc1 [CASMD, (Z)-3-(3,4-Dihydroxyphenyl)-N-(4-(N-(5-methoxypyrimidin-2-yl)sulfamoyl)phenyl)acrylamide] | not significantly decreased | higher | viability of A549 cells (A549 cells [1]; concentration ≤100 μM): not significantly decreased |
| NS(=O)(=O)c1ccc(NC(=O)/C=C\c2ccc(O)c(O)c2)cc1 [CASN, (Z)-3-(3,4-Dihydroxyphenyl)-N-(4-sulfamoylphenyl)acrylamide] | not significantly decreased | higher |  |
| O=C(O)/C=C/c1ccc(O)c(O)c1 [Caffeic acid] |  |  | prevention of 800 μM H2O2 induced decrease in cell viability (A549 cells [3]): could not prevent |
| O=C1O[C@H]([C@@H](O)CO)C(O)=C1O [Vitamin C] |  |  | prevention of 800 μM H2O2 induced decrease in cell viability (A549 cells [3]): could not prevent |

— publication PMC9122571 (RSC Advances, 2020)
